Screening results as filed in PubChem.
OX1R antag-1 – antagonists of human orexin 1 receptor (OX1R) | Orexin/Hypocretin receptor type 1 (Homo sapiens), O43613 | OX1R-expressing cells, FRET antagonist read-out | inhibition, % at 6.6 µM | 330,000 tested, 1.8% active; in the data active = inhibition mostly above about 38%, no sharp cut-off; inactive = mostly below about 40%
CHO parental Ca – ATP-evoked calcium signal inhibitors, parental CHO, primary screen, counter-screen for OX1R antagonist project, cell-based, fluorescence, Fluo-8 calcium dye; parental CHO-K1, ATP-induced calcium, Fluo-8 fluorescence; inhibition, % at 5.6 µM; 330,000 tested, 0.63% active; AID 463079, 2010;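 active = inhibition above that plate's mean sample inhibition plus 3 SD, cut at about 26% in these data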
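test system = CHO parental line | reagent = ATP stimulus | measured by = intracellular calcium via Fluo-8 no-wash fluorescent dye | control set = ATP and no-ATP DMSO wells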
TAAR1 antagonist – human TAAR1 antagonists, primary screen, Fluo-8 calcium fluorescence, CHO RD-HGA16 cells; antagonist; inhibition, % at 3 µM; 360,000 tested, 1.5% active;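 active = inhibition above a per-plate cutoff, the mean inhibition of test compounds on that plate plus 3 SD, cut at about 49% in these data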
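Material: RD-HGA16 CHO cells with stable hTAAR1 and Gα16; Dosing: single nominal final test compound concentration of 3 µM; Schedule: seeding 17-24 h prior, 75-min 37 °C, 30-min RT dye loading; Detection: kinetic Fluo-8 calcium fluorescence measurement; Measure: % inhibition from peak post-agonist over basal fluorescence ratio; Benchmarks: vehicle and agonist controls.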
GPR7 antag – GPR7 receptor antagonists, primary screen, cell-based, fluorescence, single concentration; Neuropeptides B/W receptor type 1 (Homo sapiens), P48145; GPR7-expressing cells, fluorescence antagonist assay; inhibition, % at 4.4 µM; 290,000 tested, 1.1% active; in the data active = inhibition above about 16%, passing the limit was not always enough;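 note: cells stimulated with the agonist NPW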
Target sequence (P48145 whole entry, looked up): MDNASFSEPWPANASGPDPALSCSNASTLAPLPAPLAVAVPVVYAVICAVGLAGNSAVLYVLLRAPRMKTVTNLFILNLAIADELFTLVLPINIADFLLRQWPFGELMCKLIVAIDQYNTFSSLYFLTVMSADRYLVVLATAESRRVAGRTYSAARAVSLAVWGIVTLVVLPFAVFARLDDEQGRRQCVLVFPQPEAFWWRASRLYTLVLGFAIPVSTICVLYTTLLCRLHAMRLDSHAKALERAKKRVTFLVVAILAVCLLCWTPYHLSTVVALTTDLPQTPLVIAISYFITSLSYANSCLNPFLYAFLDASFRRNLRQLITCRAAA
OX1R antag-2 – OX1R (HCRTR1) antagonists, primary screen, fluorescence, CHO/OX1R cells, Fluo-8 calcium, orexin A | Fluo-8 calcium fluorescence | inhibition, % at 5 µM | 330,000 tested, 0.43% active | AID 434989, 2010;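 active = inhibition above its plate's threshold, mean inhibition of all tested compounds on the plate plus 3 SD, cut at about 37% in these data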
TAAR1 agonist – human TAAR1 agonists, primary screen, Fluo-8 calcium fluorescence, CHO RD-HGA16 cells. Trace amine-associated receptor 1 (Homo sapiens), Q96RJ0. vehicle wells 0%, saturating PEA agonist 100%. activation, % at 3 µM. 360,000 tested, 0.99% active;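 active = activation above the mean activation of all test compounds in the run plus 3 SD, cut at about 38% in these data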
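Assay system: CHO-derived RD-HGA16 cells with stable Gα16 and human TAAR1; timing: 17-24 h seeding, 75 min 37 °C dye, 30 min RT; read-out: % activation from peak over basal fluorescence ratio, DMSO-to-PEA scaled; measured by: kinetic Fluo-8 calcium fluorescence; benchmarks: low control DMSO, high control PEA (EC100); doses: 3 µM single concentration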
Large screens that a line does not name were inactive. The list is not random: actives were taken first. Their share in the collection is about 4.6%.

CCCCCC(=O)N1C[C@@H](n2cc(C3CC3)nn2)[C@H](O)C[C@@H]1c1ccc(C)cc1	none (no result: OX1R antag-1, CHO parental Ca, GPR7 antag, OX1R antag-2)
CC(=O)N(CN1C(=O)c2ccc([N+](=O)[O-])cc2C1=O)c1cccc(C(=O)O)c1	OX1R antag-1 52
O=c1[nH]c(/C=C\c2ccc(O)cc2)nc(O)c1[N+](=O)[O-]	OX1R antag-1 46.9
Cc1[nH]c2ccccc2c1SCC(=O)O	none
C[C@@H]1CN([C@H](C)CO)C(=O)CCCn2nncc2CO[C@@H]1CN(C)S(=O)(=O)c1ccccc1F	none (no result: OX1R antag-1, CHO parental Ca, GPR7 antag, OX1R antag-2)
COc1ccc2sc(-c3ccc(N(C)C)cc3)c(C#CCCO)c2c1	OX1R antag-1 51 (no result: GPR7 antag)
CC(NS(=O)(=O)OCC(Cl)(Cl)Cl)c1ccc(C(C)(C)C)cc1 (stereo unspecified)	CHO parental Ca 64, TAAR1 antagonist 52
CC(C)n1c(O)c(N=NC(=O)CNC(=O)Cc2ccc(Cl)cc2)c2ccccc21	none
CC1CCC(n2c(=S)[nH]c3ccccc3c2=O)CC1 (stereo unspecified)	none
C/C(=N\Nc1ccc([N+](=O)[O-])cc1[N+](=O)[O-])C(C)(C)C(C(=O)O)C(=O)O	OX1R antag-1 73
COC(=O)CSc1nc(-c2ccccc2)nc2ccc(F)cc12	none
CSc1ccc(CN2CCC2(C)C(=O)NC2CCc3ccccc32)cc1 (stereo unspecified)	none (no result: OX1R antag-1, CHO parental Ca, GPR7 antag, OX1R antag-2)
COc1ccc(NC(=O)CC2SC(=NCC3CCCO3)NC2=O)c([N+](=O)[O-])c1 (stereo unspecified)	OX1R antag-1 49.6
O=C(c1cnn2c(C(F)(F)F)cc(-c3ccco3)nc12)N1CCCCCC1	none
O=C(Nc1nc(-c2ccccc2)cs1)C1CCCO1 (stereo unspecified)	none
CC1COCC(C)N1C1=C(Cl)C(=O)c2ccccc2C1=O (stereo unspecified)	TAAR1 agonist 41.0 (no result: OX1R antag-1, CHO parental Ca, GPR7 antag, OX1R antag-2)
CC1(C)CC(N=C2C([N+](=O)[O-])=CC=C3C2=NC2(CCCCC2)N3O)CC(C)(C)N1	OX1R antag-1 74.2
Cc1ccc(NC(=O)C2(C)CCN2C2Cc3ccccc3C2)cc1 (stereo unspecified)	none (no result: OX1R antag-1, CHO parental Ca, GPR7 antag, OX1R antag-2)
O=C(NCc1ccccc1)c1ccc(Br)o1	none
Cc1ccc(NC(=O)CCn2cnc3ccccc3c2=O)cc1Cl	TAAR1 agonist 39.7
CCC(C(=O)NC(C)(C)C)n1c(C(c2ccccc2)c2ccccc2)nc2ccccc21 (stereo unspecified)	none (no result: OX1R antag-1, CHO parental Ca, GPR7 antag, OX1R antag-2)
C/C(=C\c1ccc(C)o1)C(=O)c1c(C)cc(C)[nH]c1=O	GPR7 antag 19.5
Cc1ccc(C)c(C(C)NC(=S)NCc2ccc(F)cc2)c1 (stereo unspecified)	CHO parental Ca 66.7, OX1R antag-2 41.4
COC(=O)[C@]12C[C@H](CC(=O)NCC34CC5CC(CC(C5)C3)C4)C(=O)N(CCC3=CCCCC3)C1=C[C@H](COCc1ccccc1)O[C@@H]2C	none (no result: OX1R antag-1, CHO parental Ca, GPR7 antag, OX1R antag-2)
COC(=O)C1=C(C)N(Cc2cccc(C(F)(F)F)c2)C(=NCc2cc(OC)c(OC)c(OC)c2)NC1c1cccc(Cl)c1 (stereo unspecified)	none (no result: OX1R antag-1, CHO parental Ca, GPR7 antag, OX1R antag-2)
Cc1cc(Br)c2nc(-c3cccc(Br)c3)c(Cc3cccc(Cl)c3)n2c1	none (no result: OX1R antag-1, CHO parental Ca, GPR7 antag, OX1R antag-2)
COc1ccc(NC(=O)CN(C)C(=O)c2cc(-c3ccncc3)nc3ccccc23)cc1	TAAR1 antagonist 52
O=C1CSc2ccc(C(=O)Nc3cccc(S(=O)(=O)Nc4ccc(Br)cc4)c3)cc2N1	CHO parental Ca 34
FC(F)(F)c1ccccc1CN1CCN(C2CCCCCC2)CC1	GPR7 antag 20.2
COC(=O)Nc1ccc(S(=O)(=O)Nc2ccc(C)cc2)cc1	none (no result: OX1R antag-1, CHO parental Ca, TAAR1 antagonist, OX1R antag-2, TAAR1 agonist)
COc1cc(NC(=O)C[n+]2ccc(C(=O)c3ccccc3)cc2)cc(OC)c1	OX1R antag-1 43 (no result: GPR7 antag)
